The results in this text go back to ChEMBL document CHEMBL1135765, “Synthesis of 3' '-substituted TSAO derivatives with anti-HIV-1 and anti-HIV-2 activity through an efficient palladium-catalyzed cross-coupling approach” (J Med Chem, 2002).

Test [1] concerns Human immunodeficiency virus 2. In words: Effective concentration required to inhibit HIV-2 induced cytopathicity in MT-4 cell culture by 50%. Format: functional, organism-based. The settings on record: Human immunodeficiency virus 2, MT4. Put shortly: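 MT-4 cells at 3 × 10⁵/mL infected with HIV-1 or HIV-2 at ~100 CCID₅₀ per mL, mixed 1:1 with compound dilutions. Cytopathicity read by trypan blue dye exclusion after 5 days. EC₅₀ is the concentration giving 50% protection against the virus-induced loss of cell viability.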

Test [2] in a line: Effective concentration required to inhibit HIV-1 induced cytopathicity in MT-4 cell culture by 50%. Particulars: mt4.
Test [3] has as its system Human immunodeficiency virus 2. In words: Effective concentration required to inhibit HIV-2 induced cytopathicity in CEM cell culture by 50%. The settings on record: Human immunodeficiency virus 2, CCRF-CEM. It counts as functional, organism-based. The essentials:
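CEM cells at 4 × 10⁵/mL infected with HIV-1 or HIV-2 at ~100 CCID₅₀ per mL, mixed 1:1 with compound dilutions. Giant cell formation scored microscopically after 4 days. EC₅₀ is the concentration inhibiting virus-induced cytopathicity by 50%.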

The test system of another test is MT4. In words: Cytotoxic concentration required to inhibit MT-4 cell proliferation by 50%. Format: functional. Particulars: Homo sapiens. Put shortly: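 Mock-infected MT-4 cells (3 × 10⁵/mL) incubated with compound dilutions; CC₅₀ is the concentration that reduces the number of viable MT-4 cells by 50%.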
For a further test, the system named is CCRF-CEM. In words: Cytostatic concentration required to inhibit CEM cell proliferation by 50%. Particulars: Homo sapiens. Format: functional. The essentials: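 CEM cells (4 × 10⁵/mL) exposed to compound dilutions without virus; CC₅₀ is the concentration that inhibits CEM cell proliferation by 50%.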

As for `Cc1cn([C@@H]2O[C@H](CO[Si](C)(C)C(C)(C)C)C3(OS(=O)(=O)C=C3N)[C@H]2O[Si](C)(C)C(C)(C)C)c(=O)[nH]c1=O` (stereo partly specified), the EC50 in test [1] was above 10 µM; in test [2], 0.06 µM; in test [3] it was above 10 µM. The same compound gave a CC50 with MT4 of 12 µM.

For `Cc1cn([C@@H]2O[C@H](CO[Si](C)(C)C(C)(C)C)[C@@]3(OS(=O)(=O)C=C3N)[C@H]2O[Si](C)(C)C(C)(C)C)c(=O)n(C)c1=O`, the concentration giving a half-maximal response (EC50) in test [1] and in test [3] was above 250 µM throughout. The compound further showed a CC50 in the test with MT4 of 230 µM.

Regarding `Cc1cn([C@@H]2O[C@H](CO[Si](C)(C)C(C)(C)C)[C@@]3(OS(=O)(=O)C(I)=C3N)[C@H]2O[Si](C)(C)C(C)(C)C)c(=O)[nH]c1=O`, the EC50 in test [1] and in test [3] was above 2 µM each time. Besides, the values for the CC50 in the test on CCRF-CEM and with MT4 were 4 µM and 4.3 µM, respectively.

In the case of `Cc1cn([C@@H]2O[C@H](CO[Si](C)(C)C(C)(C)C)[C@@]3(OS(=O)(=O)C(CC(N)=O)=C3NCC(N)=O)[C@H]2O[Si](C)(C)C(C)(C)C)c(=O)n(C)c1=O`, the EC50 in test [1] and in test [3] was above 2 µM throughout. Also, the CC50 with CCRF-CEM was determined as 3.9 µM; with MT4 it was 3.2 µM.

`Cc1cn([C@@H]2O[C@H](CO[Si](C)(C)C(C)(C)C)[C@@]3(OS(=O)(=O)C(/C=C/CO)=C3N)[C@H]2O[Si](C)(C)C(C)(C)C)c(=O)n(C)c1=O`: the concentration giving a half-maximal response (EC50) in test [1] is above 10 µM; in test [3], 5.7 µM. In addition, the values for the CC50 with CCRF-CEM and in the test on MT4 were 18 µM and 13 µM, respectively.

Regarding `C=CC1=C(N)[C@@]2(OS1(=O)=O)[C@@H](CO)O[C@@H](n1cc(C)c(=O)[nH]c1=O)[C@@H]2O[Si](C)(C)C(C)(C)C`, the 50% effective concentration (EC50) in test [1] and in test [3] was above 50 µM throughout. The CC50 with CCRF-CEM came to 76 µM; with MT4 it was 47 µM.

`Cc1cn([C@@H]2O[C@H](CO[Si](C)(C)C(C)(C)C)[C@@]3(OS(=O)(=O)C(Cl)=C3N)[C@H]2O[Si](C)(C)C(C)(C)C)c(=O)[nH]c1=O`: the EC50 in test [1] and in test [3] was above 10 µM in each case. Also, the CC50 with CCRF-CEM was determined as 7 µM; in the test on MT4, 5.4 µM.

Take `Cc1cn([C@@H]2O[C@H](CO[Si](C)(C)C(C)(C)C)[C@@]3(OS(=O)(=O)C(Br)=C3N)[C@H]2O[Si](C)(C)C(C)(C)C)c(=O)[nH]c1=O`: the EC50 in test [1] and in test [3] was above 10 µM each time. The figures for the half-maximal cytotoxic concentration (CC50) in the test with CCRF-CEM and in the test with MT4 were 17 µM and 18 µM, respectively.

For `Cc1cn([C@@H]2O[C@H](CO[Si](C)(C)C(C)(C)C)[C@@]3(OS(=O)(=O)C(c4ccccc4)=C3N)[C@H]2O[Si](C)(C)C(C)(C)C)c(=O)[nH]c1=O`, the EC50 was above 50 µM in test [1] and above 2 µM in test [3]. Also, the CC50 in the test on CCRF-CEM came out at 37 µM; with MT4, 55 µM.

For the compound `CC#CC1=C(N)[C@@]2(OS1(=O)=O)[C@@H](CO[Si](C)(C)C(C)(C)C)O[C@@H](n1cc(C)c(=O)n(C)c1=O)[C@@H]2O[Si](C)(C)C(C)(C)C`, the EC50 in test [1] and in test [3] was above 2 µM each time. Further, the CC50 with CCRF-CEM is 5 µM; in the test on MT4, 3.3 µM.

For `Cc1cn([C@@H]2O[C@H](CO[Si](C)(C)C(C)(C)C)[C@@]3(OS(=O)(=O)C(c4ccccc4)=C3N)[C@H]2O[Si](C)(C)C(C)(C)C)c(=O)n(C)c1=O`, in test [1], the EC50 was above 50 µM. Further, the results for the CC50 in the test with CCRF-CEM and in the test on MT4 were 65 µM and 24 µM, respectively.

On to `Cc1cn([C@@H]2O[C@H](CO[Si](C)(C)C(C)(C)C)[C@@]3(OS(=O)(=O)C(c4ccsc4)=C3N)[C@H]2O[Si](C)(C)C(C)(C)C)c(=O)n(C)c1=O`, for which the EC50 in test [1] and in test [3] was above 2 µM throughout. Further, the CC50 was found to be 33 µM with CCRF-CEM and 3.9 µM with MT4.

Consider `C=CCC1=C(N)[C@@]2(OS1(=O)=O)[C@@H](CO[Si](C)(C)C(C)(C)C)O[C@@H](n1cc(C)c(=O)n(C)c1=O)[C@@H]2O[Si](C)(C)C(C)(C)C`, for which the EC50 in test [1] and in test [3] was above 50 µM in each case. Also, the results for the CC50 with CCRF-CEM and in the test on MT4 were 45 µM and 82 µM, respectively.

As for `CNC1=C(C)S(=O)(=O)O[C@@]12[C@@H](CO[Si](C)(C)C(C)(C)C)O[C@@H](n1cc(C)c(=O)n(C)c1=O)[C@@H]2O[Si](C)(C)C(C)(C)C`, the EC50 in test [1] and in test [3] was above 250 µM in each case. The CC50 in the test on CCRF-CEM is 234 µM; with MT4 it was above 250 µM.

`CC1=C(N)[C@@]2(OS1(=O)=O)[C@@H](CO[Si](C)(C)C(C)(C)C)O[C@@H](n1cc(C)c(=O)n(C)c1=O)[C@@H]2O[Si](C)(C)C(C)(C)C`: the EC50 is above 250 µM in test [1] and above 50 µM in test [3]. Also, the CC50 in the test on CCRF-CEM was 10 µM; in the test with MT4, above 250 µM.

For `C=CCNC1=CS(=O)(=O)O[C@@]12[C@@H](CO[Si](C)(C)C(C)(C)C)O[C@@H](n1cc(C)c(=O)n(C)c1=O)[C@@H]2O[Si](C)(C)C(C)(C)C`, the EC50 in test [1] and in test [3] was above 50 µM each time. Moreover, the CC50 in the test on CCRF-CEM amounted to 126 µM; in the test on MT4, 25 µM.

As for `COC(=O)/C=C/C1=C(N)[C@@]2(OS1(=O)=O)[C@@H](CO[Si](C)(C)C(C)(C)C)O[C@@H](n1cc(C)c(=O)n(C)c1=O)[C@@H]2O[Si](C)(C)C(C)(C)C`, the EC50 in test [1] was above 10 µM; in test [3], above 2 µM. Also, the CC50 with CCRF-CEM stood at 37 µM; in the test on MT4, 55 µM.

Take `C=CC1=C(N)[C@@]2(OS1(=O)=O)[C@@H](CO[Si](C)(C)C(C)(C)C)O[C@@H](n1cc(C)c(=O)[nH]c1=O)[C@@H]2O[Si](C)(C)C(C)(C)C`: the half-maximal effective concentration (EC50) in test [1] was found to be 3.3 µM; in test [3], 4 µM. Moreover, the CC50 with CCRF-CEM was 36 µM; in the test with MT4 it was 24 µM.

For the compound `CCOC(=O)/C=C/C1=C(N)[C@@]2(OS1(=O)=O)[C@@H](CO[Si](C)(C)C(C)(C)C)O[C@@H](n1cc(C)c(=O)[nH]c1=O)[C@@H]2O[Si](C)(C)C(C)(C)C`, the EC50 in test [1] is above 50 µM; in test [3], above 10 µM. Besides, the CC50 with CCRF-CEM is 174 µM; in the test with MT4 it was 40 µM.

`COC(=O)/C=C/C1=C(N)[C@@]2(OS1(=O)=O)[C@@H](CO[Si](C)(C)C(C)(C)C)O[C@@H](n1cc(C)c(=O)[nH]c1=O)[C@@H]2O[Si](C)(C)C(C)(C)C`: the values for the EC50 in test [1] and in test [3] were 9.9 µM and 7.3 µM, respectively. Also, the CC50 in the test on CCRF-CEM amounted to 39 µM; with MT4, 29 µM.

On to `Cc1cn([C@@H]2O[C@H](CO[Si](C)(C)C(C)(C)C)[C@@]3(OS(=O)(=O)C(I)=C3N)[C@H]2O[Si](C)(C)C(C)(C)C)c(=O)n(C)c1=O`, for which the EC50 in test [1] is above 10 µM; in test [3], above 2 µM. Besides, the CC50 stood at 5.6 µM with CCRF-CEM and 3.9 µM in the test with MT4.

Regarding `Cc1cn([C@@H]2O[C@H](CO[Si](C)(C)C(C)(C)C)[C@@]3(OS(=O)(=O)C(/C=C/CO)=C3N)[C@H]2O[Si](C)(C)C(C)(C)C)c(=O)[nH]c1=O`, the figures for the EC50 in test [1] and in test [3] were 5.4 µM and 1.2 µM, respectively. Moreover, the CC50 turned out to be 18 µM in the test on CCRF-CEM and 17 µM in the test on MT4.

The EC50 is the concentration that produces a half-maximal response. Higher therefore signals lower potency in that assay. For orientation: CC50 means the concentration at which the toxic effect on the cells reaches its halfway point. The low end stands for harm at low concentration, the high end for better tolerance by the cells.
